For assay [1], the system named is Klebsiella pneumoniae. Description: Inhibition of Klebsiella pneumoniae metallo-beta-lactamase IMP-1 expressed in Escherichia coli BL21(DE3) using CENTA as substrate at 10 uM by spectrophotometric analysis. The method in brief:
(§1)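 Single-point screen with inhibitor at 10 µM against IMP-1 lacking the 21-residue signal peptide (2 nM final). Buffer was 50 mM HEPES pH 7.0 with 0.1 M NaCl, 100 µM ZnCl2 and BSA at 20 µg/mL. Substrate was CENTA at 70 µM. CENTA hydrolysis was followed by 4-nitrophenolate absorbance at 405 nm and reported as percent inhibition.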

The target of assay [2] is Beta-lactamase (Pseudomonas aeruginosa) (UniProt Q79MP6). Description: Inhibition of Pseudomonas aeruginosa metallo-beta-lactamase IMP-1 expressed in Escherichia coli BL21(DE3) using CENTA as substrate at 10 uM by spectrophotometric analysis. The method in brief:
as §1

Assay [3] relates to Klebsiella pneumoniae. Description: Competitive inhibition of Klebsiella pneumoniae metallo-beta-lactamase IMP-1 expressed in Escherichia coli BL21(DE3) using CENTA as substrate by spectrophotometric analysis. The method in brief:
(§2)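 IMP-1 lacking the first 21 signal-peptide residues, recombinantly expressed and purified, at 2 nM final. Buffer was 50 mM HEPES, 0.1 M NaCl, 100 µM ZnCl2, pH 7.0, with BSA at 20 µg/mL final. CENTA was varied from 5 to 70 µM final at three inhibitor concentrations. 4-Nitrophenolate release was read at 405 nm on a plate reader, and data were fitted by non-linear regression.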

The target of assay [4] is Beta-lactamase (Pseudomonas aeruginosa) (UniProt Q79MP6). Description: Competitive inhibition of Pseudomonas aeruginosa metallo-beta-lactamase IMP-1 expressed in Escherichia coli BL21(DE3) using CENTA as substrate by spectrophotometric analysis. The essentials: as §2
Beta-lactamase (Pseudomonas aeruginosa), sequence (Q79MP6 19-246 limits assumed): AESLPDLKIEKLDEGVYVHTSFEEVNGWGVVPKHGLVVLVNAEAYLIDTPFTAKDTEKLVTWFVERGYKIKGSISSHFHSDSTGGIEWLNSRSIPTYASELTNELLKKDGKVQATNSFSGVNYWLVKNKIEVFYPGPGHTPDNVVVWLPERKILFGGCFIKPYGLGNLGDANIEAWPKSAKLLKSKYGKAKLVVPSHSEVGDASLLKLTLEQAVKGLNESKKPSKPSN
For assay [5] the target is unchanged. The assay can be described thus: Uncompetitive inhibition of Pseudomonas aeruginosa metallo-beta-lactamase IMP-1 expressed in Escherichia coli BL21(DE3) using CENTA as substrate by spectrophotometric analysis. The method in brief:
as §2

In assay [6] the test system is Klebsiella pneumoniae. Description: Uncompetitive inhibition of Klebsiella pneumoniae metallo-beta-lactamase IMP-1 expressed in Escherichia coli BL21(DE3) using CENTA as substrate by spectrophotometric analysis. The method in brief: as §2

Regarding `Cc1ccc(-n2c(-c3ccccc3)c(-c3ccccc3)c3c2ncn2cnnc32)cc1`, the inhibition in assay [1] and in assay [2] was 4% throughout.
For the compound `Cc1ccc(-n2c(-c3ccccc3)c(-c3ccccc3)c3c(N/N=C/c4ccccc4)ncnc32)cc1`, the Kic in assay [3] and in assay [4] was 18 µM each time. For the same compound, the inhibition in assay [1] and in assay [2] was 13% each time.
For `Cc1ccc(-n2cc(-c3ccccc3)c3c(Cl)ncnc32)cc1`, the Kic in assay [3] and in assay [4] was 33 µM each time. The inhibition in assay [1] and in assay [2] was 9% each time. The Kiuc in assay [5] and in assay [6] was 106 µM in each case.
Turning to `COc1ccc(-n2c(-c3ccccc3)c(-c3ccccc3)c3c(Cl)ncnc32)cc1`, the Kic in assay [3] and in assay [4] was 12 µM in each case. For the same compound, the inhibition in assay [1] and in assay [2] was 15% each time. Further, the Kiuc in assay [5] and in assay [6] was 182 µM in each case.
For the compound `Cc1ccc(-n2c(-c3ccccc3)c(-c3ccccc3)c3c2ncn2c(=S)[nH]nc32)cc1`, the Kic in assay [3] and in assay [4] was 15 µM throughout. Further, the inhibition in assay [1] and in assay [2] was 14% throughout.
On to `Cc1ccc(-n2cc(-c3ccccc3)c3c(O)ncnc32)cc1`, for which the inhibition in assay [1] and in assay [2] was 0% each time.
As to `COc1ccc(-n2c3c(c(-c4ccccc4)c2-c2ccccc2)C(=C(C#N)C#N)NC=N3)cc1`, the Kic in assay [3] and in assay [4] was 29 µM in each case. The inhibition in assay [1] and in assay [2] was 17% throughout. The Kiuc in assay [5] and in assay [6] was 225 µM throughout.
Consider `Cc1ccc(-n2c(-c3ccccc3)c(-c3ccccc3)c3c(Cl)ncnc32)cc1`, for which the Kic in assay [3] and in assay [4] was 19 µM in each case. The inhibition in assay [1] and in assay [2] was 10% in each case. Further, the Kiuc in assay [5] and in assay [6] was 112 µM each time.
Consider `Cc1ccc(-n2c(-c3ccccc3)c(-c3ccccc3)c3c2ncn2c(C)nnc32)cc1`, for which the inhibition in assay [1] and in assay [2] was 7% in each case.
Regarding `Cc1ccc(-n2cc(-c3ccccc3)c(C#N)c2N)cc1`, the inhibition in assay [1] and in assay [2] was 0% throughout.
Turning to `COc1ccc(-n2cc(-c3ccccc3)c(C#N)c2N)cc1`, the inhibition in assay [1] and in assay [2] was 0% throughout.
